Most compounds without a hit are left out; they make up all but 4% or so of the library.
Statin myotox sup – suppressors of statin myotoxicity in C2C12 myotubes, primary screen, cell-based, single point, plate reader. C2C12 myotubes + simvastatin, ATP luminescence, 48 h; scaled: DMSO 0, geranylgeraniol control 100. rescue of ATP level, % at 7.49 µM. 0.78% of 330,000 active. AID 602340, 2012;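 active means mean ATP rescue above about 67%, or every replicate alone reaching that limit, limit read from the data, passing the limit was not always enough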;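 further: myotubes were challenged with 10 µM simvastatin during compound exposure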
rRNA inh HTS – reduced GFP signal of wild-type E. coli, primary screen, bacterial rRNA inhibitor project, GFP/RFP fluorescence, OD600, single point; E. coli WT GFP vs humanized-ribosome RFP mutants, 24 h; active compounds read low; DMSO median 0, no signal -100; GFP signal change (wild-type ribosome), % (no concentration beside the values); 1.6% of 350,000 active; AID 720706, 2013;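 active means significant combined selectivity score with lowered wild-type GFP, culture density cut under 30%, mutant RFP and density less affected; inactive means any of these conditions unmet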
FN deposit inh – inhibitors of fibronectin matrix deposition, primary screen, AH1F cells, Alexa488-fibronectin fluorescence, plate reader; inhibition, % at 12.6 µM; AH1F fibroblasts, overnight; 0.086% of 350,000 active;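 active means mean inhibition across replicates of 30% or more, regardless of how many single replicates reach that level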;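 further: positive control wells lacked labelled fibronectin entirely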
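Material: AH1F fibroblast monolayer depositing Alexa488-labelled fibronectin into matrix / Amount: 10000 AH1F cells per well / Signal: fluorescence 485/525 nm / Medium: DMEM, 2% serum / Compound: single dose, pinned / Incubation: 1 h cell adhesion before compound, then overnight fibronectin incubation / Reagent: Alexa488-FN, 24 nM final / Read-out: inhibition of fibronectin deposition signal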
SIRT5 block – SIRT5 desuccinylase inhibitors, primary screen, biochemical, fluorescence imaging, single point, set 5; NAD-dependent protein deacylase sirtuin-5, mitochondrial (Homo sapiens), Q9NXA8; Purified SirT5, succinyl-peptide AMC, trypsin-coupled fluorescence; inhibition, % at 15 µM; 1.1% of 330,000 active; in the data active means inhibition above about 15%
Target sequence (Q9NXA8 whole entry, looked up): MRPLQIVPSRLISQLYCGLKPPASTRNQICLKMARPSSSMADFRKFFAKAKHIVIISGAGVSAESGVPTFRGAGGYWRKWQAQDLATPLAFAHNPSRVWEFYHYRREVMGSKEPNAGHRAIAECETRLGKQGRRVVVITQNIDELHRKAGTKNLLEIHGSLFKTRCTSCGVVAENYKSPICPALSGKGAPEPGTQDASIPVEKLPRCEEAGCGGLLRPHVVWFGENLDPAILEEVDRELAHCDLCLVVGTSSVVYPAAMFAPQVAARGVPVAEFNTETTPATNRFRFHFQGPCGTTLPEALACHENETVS
E-sel inducer – E-selectin induction in HUVECs, primary screen, imaging, HUVEC, immunofluorescence imaging, single point; 0.37% of 260,000 active; normalized: neutral wells 0, TNF-alpha wells 100; activation, % at 7.58 µM;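 active means mean E-selectin-positive cell signal at least 10% of the positive control, reached in at least 60% of replicates, without over 20% cell loss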
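material = human umbilical vein endothelial cells (HUVEC), E-selectin induction | quantity = 3,000 cells/well | medium = EGM-2 growth medium on 0.1% gelatin-coated wells | technique = immunofluorescence imaging | read-out basis = % PE-positive cells | control set = TNF-alpha positive control, DMSO neutral control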
FGF22 binding – binders of human FGF22 protein, primary screen, FGF22 synaptogenesis inhibitor project, biophysical, thermal shift, single point; Fibroblast growth factor 22 (Homo sapiens), Q9HCT0; recombinant FGF22 thermal shift, SYPRO orange fluorescence; percent of sucrose octasulfate shift, DMSO zero; activity (Tm shift, normalised), % at 9.99 µM; 1.5% of 340,000 active; AID 651658, 2012;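 active means mean Tm shift, scaled 0 neutral to 100 positive control, at about 1.3% or above, every replicate too, limit read from the data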
Target sequence (Q9HCT0 whole entry, looked up): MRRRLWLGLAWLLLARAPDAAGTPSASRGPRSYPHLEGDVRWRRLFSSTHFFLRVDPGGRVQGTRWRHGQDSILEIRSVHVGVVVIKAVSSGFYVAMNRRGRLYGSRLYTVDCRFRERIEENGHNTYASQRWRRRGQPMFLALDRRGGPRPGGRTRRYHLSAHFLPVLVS
The depositor's hits bear a star; nt = not tested or not shown.

SMILES	Statin myotox sup	rRNA inh HTS	FN deposit inh	SIRT5 block	E-sel inducer	FGF22 binding
COCCN(Cc1ccccc1)C(=O)c1cc(-c2ccc(OC)c(OC)c2)nc2ccccc12	nt	-31*	9	-2	0	0
COC(=O)c1ccc(CSc2nc3ccc(C)cc3[nH]2)o1	-6	nt	nt	nt	nt	nt
C[C@@H]1CN([C@@H](C)CO)C(=O)c2cccc(NC(=O)c3ccncc3)c2O[C@@H]1CN(C)S(=O)(=O)c1ccc(Cl)cc1	73*	-18	nt	0	nt	0
CCCc1cc(C(=O)N2CCCC(C(=O)c3cccc4ccccc34)C2)n(C)n1 (configuration not stated)	11	-9	-6	3	nt	0
COc1ccc2c3c([nH]c2c1)[C@@H](CO)N(C(C)=O)CC31CN(C(=O)Nc2ccc(F)cc2F)C1	nt	-1	nt	nt	0	0
CN1CCN(C(=O)C2CCN(c3ncc(C(F)(F)F)cc3Cl)CC2)CC1	-3	9	-1	37*	nt	0
O=C(C[C@@H]1CC[C@@H]2[C@H](COC[C@@H](O)CN2Cc2cccc(-c3ccncc3)c2)O1)N1CCN(c2ccccc2)CC1	-3	2	5	0	0	0
OC(CNC1CCCc2ccccc21)COc1c(Cl)cccc1Cl (configuration not stated)	nt	-14	42*	-5	nt	44*
O=C(c1ccc(Oc2cc(Cl)cc(Cl)c2)o1)N1CCCCC1	7	-49*	6	-3	1	0
Cc1cc(SCC(=O)NCCCN2CCCC2=O)nc2ccccc12	3	11	4	-2	2	0
C[C@H]1CN([C@@H](C)CO)C(=O)Cc2cc(NS(=O)(=O)c3ccc(F)cc3)ccc2O[C@H]1CN(C)Cc1ccc(Cl)c(Cl)c1	18	-1	nt	nt	2	nt
Fc1ccc(NC(=S)Nc2ccccc2N2CCOCC2)cc1Cl	nt	-27*	3	-6	2	0
CCOc1c2ccc(C(=O)NCc3ccc(C)cc3)cc2nn1CC	16	-11	5	-9	0	0
C[C@@H](NC(=O)C[C@@H]1C[C@H]2c3cc(NC(=O)C4CCOCC4)ccc3O[C@H]2[C@@H](CO)O1)c1ccccc1	-5	-4	nt	8	0	0
C[C@H](CO)N1C[C@H](C)[C@H](CN(C)S(=O)(=O)c2cccs2)OCCCC[C@H](C)Oc2ccc(NS(=O)(=O)c3ccc(Cl)cc3)cc2C1=O	nt	2	-2	5	nt	1.2*
CC(C)CC#Cc1ccc2c(c1)O[C@@H](CN(C)S(=O)(=O)c1ccc(F)cc1)[C@@H](C)CN([C@H](C)CO)S2(=O)=O	12	2	-3	0	2	0
C[C@H]1CN([C@@H](C)CO)S(=O)(=O)c2ccc(C#Cc3ccc(F)cc3)cc2O[C@H]1CN(C)S(C)(=O)=O	26	0	0	5	-2	0
Cc1cccc(NC(=O)COc2ccc3oc4c(c3c2)CCCC4)n1	134*	nt	8	nt	nt	nt
CCOC(=O)c1c(C)nc(C)c(C(=O)OCC)c1-c1cccnc1	4	4	-10	3	0	0
C[C@@H]1CN([C@@H](C)CO)C(=O)c2cc(NC(=O)CCC(F)(F)F)ccc2O[C@@H](C)CCCCO[C@@H]1CN(C)S(=O)(=O)c1ccccc1	nt	1	nt	1	1	0
Cc1ccc(NC(=O)Nc2ccon2)cc1Cl	-9	-34*	1	3	0	0
COc1ccc(CN(C)C[C@@H]2Oc3ccc(NS(=O)(=O)c4ccc(F)cc4)cc3CC(=O)N([C@H](C)CO)C[C@H]2C)cc1	75*	-2	-16	-1	16	0
CN(CC(=O)NCc1ccco1)CC(=O)Nc1ccc(F)c(F)c1F	109*	22	3	0	0	0
CCC(=O)Nc1ccc2c(c1)C(=O)N(C)C[C@H](OC)[C@@H](C)CN(C(=O)c1ccncc1)[C@H](C)CO2	-5	5	12	-7	0	0
Cc1nn(-c2ccccc2)c(Cl)c1CN(C(=O)CCl)c1ccc(Cl)cc1	nt	-32*	-3	nt	0	0
SMILES	Statin myotox sup	rRNA inh HTS	FN deposit inh	SIRT5 block	E-sel inducer	FGF22 binding
Cc1ccc(C2=NS(=O)(=O)N(C)C(C(=O)NC3CCCCC3)=C2)cc1	15	-4	-3	-5	nt	0
O=S(=O)(c1ccc(F)cc1)N1CC[C@H]2[C@H](CO)Nc3ccc(Br)cc3[C@H]21	27	-45	20	5	0	0
C/C(=N\S(=O)(=O)c1ccc(C)cc1)N1CCN(S(=O)(=O)c2ccccc2)C1C(C)C (configuration not stated)	-3	-27*	nt	2	nt	0
S=C(NCCc1ccccc1)Nc1cccc2cnccc12	-9	-27*	-9	0	15	0
CCCNC(=O)N(C)C[C@H]1Oc2cc(-c3cccnc3)ccc2S(=O)(=O)N([C@H](C)CO)C[C@H]1C	19	-4	nt	5	1	0
O=C(C[C@H]1CC[C@@H]2[C@H](COC[C@@H](O)CN2Cc2cccc(F)c2)O1)NCc1ccncc1	10	3	-3	-1	0	0
CCCc1cc(C(=O)N2CCCC(Cc3cccc(Cl)c3)(C(=O)OCC)C2)n(C)n1 (configuration not stated)	-2	-9	-9	-2	0	0
N#C[C@@H]1[C@@H](c2ccc(-c3ccc(F)cc3)cc2)[C@@H](CO)N1C(=O)Cc1ccccc1	14	-11	-7	2	0	0
Cc1ccc(-n2c(O)c(C=Nc3ccccc3-c3n[nH]c(=S)[nH]c3=O)c3ccccc3c2=O)cc1C	nt	-38*	-1	-1	nt	0
O=C(C[C@H]1CC[C@@H]2NC[C@H](O)COC[C@H]2O1)Nc1nccs1	-29	3	9	nt	nt	0
CC(=O)Nc1ccc(NC(=O)C(C)OC(=O)CC2CCCCC2)cc1 (configuration not stated)	-17	-2	3	4	1	0
O=[N+]([O-])c1ccc2[nH]c(O)c(N=NC3CCS(=O)(=O)C3)c2c1 (configuration not stated)	nt	8	0	25*	0	0
O=C(C1CCN(Cc2cn[nH]c2-c2ccc(F)cc2F)CC1)N1CCOCC1	nt	11	nt	3	nt	44*
C[C@@H]1CN([C@@H](C)CO)C(=O)c2cc(NS(=O)(=O)c3ccc(Cl)cc3)ccc2O[C@@H](C)CCCCO[C@@H]1CN(C)Cc1ccccc1	nt	-3	0	18*	nt	nt
Cc1c(C(=O)NC(=S)Nc2ccc(N3CCOCC3)cc2)cccc1[N+](=O)[O-]	nt	11	-10	0	nt	43*
O=[N+]([O-])c1ccc2[nH]c(O)c(N=Nc3ccc(F)cc3)c2c1	5	2	1	-1	1	0
O=C(O)C(Cc1ccccc1)N1C(=O)/C(=C/C=C/c2ccco2)SC1=S (configuration not stated)	2	14	3	45*	0	0
COCC(=O)Nc1ccc2c(c1)[C@H]1C[C@@H](CC(=O)N3CCCCC3)O[C@@H](CO)[C@H]1O2	3	2	8	nt	0	0

Screening results: PubChem, Broad Institute
